Apaf1 inhib – inhibitors of human Apaf-1 apoptosome. O14727. reconstituted apoptosome caspase-3 activity, DEVD-Rh110 fluorescence. inhibition, % at 20 µM. hit rate 0.71% among 330,000. AID 489030; active = inhibition of at least 40% at 20 µM;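 note: plate controls were DMSO wells for no effect and DEVD-CHO caspase inhibitor wells for full effect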
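Assay system: Apoptosome proteins | Medium: pH 7.5 Hepes buffer with CHAPS, BSA, DTT | Also added: Cytochrome c and DEVD-Rh110 substrate | Times: 30 min plus 50 min, RT | Detection: Rhodamine 110 fluorescence at Ex 480/Em 540 nm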
UCH37 inh – blocks the human deubiquitinase UCH37. purified proteasome/UCH37, Ub-AMC cleavage fluorescence. hit rate 0.33% among 330,000. inhibition, % (concentration not given with the values). AID 588478. Q9Y5K5;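 active = mean inhibition over replicate wells above about 20%, limit read from the data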;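 note: 0% = compound-free wells with enzyme and 100% = wells lacking proteasome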
Target sequence (Q9Y5K5 whole entry, looked up): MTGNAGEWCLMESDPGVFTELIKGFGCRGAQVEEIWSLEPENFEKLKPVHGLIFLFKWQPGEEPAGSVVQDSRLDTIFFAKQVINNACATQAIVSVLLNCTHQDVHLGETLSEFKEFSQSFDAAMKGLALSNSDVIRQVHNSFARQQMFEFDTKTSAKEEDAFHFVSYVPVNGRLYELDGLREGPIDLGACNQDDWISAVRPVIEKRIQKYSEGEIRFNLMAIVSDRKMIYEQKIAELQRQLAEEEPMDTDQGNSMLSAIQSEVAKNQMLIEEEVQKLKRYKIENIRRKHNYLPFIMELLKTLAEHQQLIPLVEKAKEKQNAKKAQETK
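Material: human UCH37 enzyme supplied as purified proteasome complex / Amount: 0.15 nM proteasome as dispensed / Buffer or medium: pH 7.4 Tris-HCl (50 mM) with ovalbumin, ATP-MgCl2, DTT / Times: preincubation 30 min, reaction 25 min, room temperature / Technique: AMC fluorescence from Ub-AMC cleavage, excitation 355 nm, emission 460 nm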
UBC13 inh – blocks human UBC13 polyubiquitin chain formation. hit rate 0.47% among 330,000. inhibition, % at 20 µM. TR-FRET. P61088. AID 485273; in the data active = inhibition above about 45%, passing the limit was not always enough
PREPL inh – inhibitors of human prolyl oligopeptidase-like enzyme PREPL. Q4J6C6. recombinant PREPL, fluorescence polarization activity-based probe. inhibition, % at 5.96 µM. hit rate 0.68% among 320,000;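 note: 0% = enzyme with DMSO and 100% = wells lacking enzyme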
PREPL inh cf – human PREPL inhibition, confirmation. inhibition, % at 5.96 µM. recombinant PREPL, fluorescence polarization activity probe. hit rate 67% among 2,000. shares compounds with PREPL inh;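 note: 0% = protein with DMSO and 100% = wells lacking protein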
Casp3 counter – counter-screen for UBC13 inhibitors: human caspase-3 inhibition. Recombinant caspase-3, Caspase-Glo 3/7 luminescence, 60 min. hit rate 4% among 1,400. shares compounds with UBC13 inh. AID 488856. inhibition, % at 20 µM;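 active = mean inhibition across replicates above about 26%, limit read from the data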;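 note: plate controls were DMSO with caspase-3 for no effect and DMSO wells lacking enzyme for full effect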
Target sequence (P42574 whole entry, looked up): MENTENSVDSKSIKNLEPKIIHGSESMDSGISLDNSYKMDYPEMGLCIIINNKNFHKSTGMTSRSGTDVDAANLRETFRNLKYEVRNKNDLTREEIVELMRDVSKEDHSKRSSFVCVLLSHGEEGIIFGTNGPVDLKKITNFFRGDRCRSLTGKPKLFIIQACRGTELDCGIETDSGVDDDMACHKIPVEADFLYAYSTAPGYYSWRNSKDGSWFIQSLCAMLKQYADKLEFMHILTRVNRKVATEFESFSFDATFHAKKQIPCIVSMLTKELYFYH
UBC13 conf – human UBC13 polyubiquitin inhibition, confirmed; shares compounds with UBC13 inh; UBC13 polyubiquitination, TR-FRET, biochemical; inhibition, % at 10 µM; hit rate 68% among 1,400; in the data active = inhibition above about 45%
Apaf-1 inh conf2 – Apaf-1 inhibition, single-dose confirmed | shares compounds with Apaf1 inhib | reconstituted apoptosome, caspase-3 DEVD-Rh110 fluorescence | inhibition, % at 20 µM | hit rate 25% among 1,800 | AID 504614;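 active = mean inhibition of at least 40% at 20 µM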;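 note: plate controls were DMSO wells for no effect and DEVD-CHO caspase inhibitor control wells for full effect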
Rh110 interf inh – counter-screen for Apaf-1 inhibitors: fluorescence interference. shares compounds with Apaf1 inhib. Rh110 fluorescence interference, quenched caspase reaction. activation (fluorescence interference), % at 20 µM. 1,800 tested, under 10 active. AID 504615;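 active = signal rise of 40% or more at 20 µM, treated as a fluorescence artifact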
Fluor interf inh – shows fluorescence interference in the Apaf-1 inhibitor assay format. shares compounds with Apaf1 inhib. fluorescence interference counterscreen, Apaf-1 assay format. IC50, µM. 460 tested, under 10 active; call rule not given here
The depositor's hits bear a star; ? = inconclusive; . = no result shown. An excerpt weighted towards active compounds, which were near 1.5% of everything screened. Cut-off read from the data, not from the text of the source, unless noted: active = inhibition above about 43%; inactive = the rest.

SMILES	Apaf1 inhib	UCH37 inh	UBC13 inh	PREPL inh	PREPL inh cf	Casp3 counter	UBC13 conf	Apaf-1 inh conf2	Rh110 interf inh	Fluor interf inh
C#CCOCCOCCOCCNc1nc(N2CCN(C(=O)[C@H](CCCCN)n3cc([C@@H](N)CC(N)=O)nn3)CC2)nc(N2CCN(C(=O)[C@H](CCCCN)n3cc([C@@H](N)CC(N)=O)nn3)CC2)n1	55*	2	108*	12	.	-2	111*	5	3	.
Clc1ccc2nc(CN3CCCCC3)cn2c1	-31	1	6	-3	.	.	.	.	.	.
O=C(NN=Cc1ccsc1)c1cc(O)cc(O)c1	.	7	.	.	.	.	.	.	.	.
CCN(CC)S(=O)(=O)c1cccc(-c2n[nH]c(=S)n2N=Cc2ccc(OC(F)F)cc2)c1	.	5	.	.	.	.	.	.	.	.
COc1cccc(C=NNC(=S)NCCc2ccccc2)c1OC	.	1	.	.	.	.	.	.	.	.
COc1ccc(C[C@H]2CN3C(=NC[C@@H]3C(C)C)N2CCNC(=O)c2ccc(C)c(Br)c2)cc1	47*	-2	60*	27	.	-4	34	11	8	.
C#CCOCCOCCOCCNc1nc(N2CCN(C(=O)CCCCCCCCCCNC(=O)Cn3cc(CCCCCN)nn3)CC2)nc(N2CCN(C(=O)CCCCCCCCCCNC(=O)[C@H]([C@@H](C)CC)n3cc(CCCCN=C(N)N)nn3)CC2)n1	85*	14	121*	68*	62*	-4	124*	69*	3	>100
Cc1ccc(Nc2c(-c3ccccn3)nc3ccc(C)cn23)cc1	11	-17	22	63*	69*	.	.	.	.	.
C#CCOCCOCCOCCNc1nc(N2CCN(C(=O)CCCCCCCCCCNC(=O)Cn3cc(CCCCCN)nn3)CC2)nc(N2CCN(C(=O)CCCCCCCCCCNC(=O)Cn3cc(CCCCCN)nn3)CC2)n1	65*	.	118*	64*	62*	-1	121*	51*	7	>100
COc1ccc(C(=O)OCC(=O)NC2CCCCCCC2)cc1OC	-3	2	6	4	.	.	.	.	.	.
Cc1ccc(Nc2nc(NCCO)c3ccccc3n2)cc1C	20	.	52*	56*	50*	2	82*	.	.	.
C#CCOCCOCCOCCNc1nc(N2CCN(C(=O)C([C@@H](C)O)n3cc([C@@H](N)CCCCN)nn3)CC2)nc(N2CCN(C(=O)[C@H](CCCCN)n3cc([C@@H](N)CC(N)=O)nn3)CC2)n1 (stereo partly drawn)	51*	4	103*	7	.	1	106*	9	-2	.
C#CCOCCOCCOCCNc1nc(N2CCN(C(=O)CCCCCCCCCCNC(=O)[C@H]([C@@H](C)CC)n3cc(CCCCCN)nn3)CC2)nc(N2CCN(C(=O)CCCCCCCCCCNC(=O)[C@H](CO)n3cc(CCCCCN)nn3)CC2)n1	71*	.	120*	50*	51*	0	124*	48*	9	>100
CCCOc1ccc(C(=O)Nn2c(C)nc3ccccc3c2=O)cc1	-9	1	96*	5	.	-2	108*	.	.	.
CCC[C@@H](CN1CCC[C@H]1CN1C(N)=NC[C@H]1C(C)C)N1C[C@@H]([C@H](C)CC)N(CCCC2CCCC2)C1=N	37	2	53*	59*	54*	-2	42	.	.	.
COc1ccc(C(=O)NN=Cc2ccccc2C(=O)O)cc1OC	.	3	.	.	.	.	.	.	.	.
CCCCCCCCCCCCCCCC(O)C(N)CO (stereo not drawn)	80*	5	111*	7	.	2	101*	21	13	.
O=C(Cn1cnc([N+](=O)[O-])n1)NN=Cc1ccc(O)cc1O	.	8	.	.	.	.	.	.	.	.
Cn1c(=O)n(C)c2cc(C=NNC(=O)c3cccc(Br)c3)ccc21	.	-37	.	.	.	.	.	.	.	.
CCn1c(=O)cc(SCC(=O)NCCCN2CCN(c3ccc(F)cc3)CC2)c2ccccc21	-3	4	92*	12	.	0	?	.	.	.
COC(=O)CCC(=O)OC1(C)C(=O)C2=CN(CC3CC3)C(c3ccc(OC)cc3)=CC2=C(Br)C1=O (stereo not drawn)	66*	4	-87	69*	56*	.	.	64*	6	>100
CCCCNC(=O)CON=C(C)c1cc2ccccc2o1	.	0	.	.	.	.	.	.	.	.
COc1cc(OC)c2c(-c3ccccc3)cc(=O)oc2c1C(CC(=O)N1CCOCC1)c1ccc2c(c1)OCO2 (stereo not drawn)	18	-2	3	-9	.	.	.	.	.	.
Cc1cc(C(=O)NN=Cc2cc(Cl)cc([N+](=O)[O-])c2O)c2ccccc2n1	.	11	.	.	.	.	.	.	.	.
CCOC(=O)C1CCN(C(=O)c2cccc(C(=O)N3CCC(C(=O)OCC)CC3)c2)CC1	-3	1	7	2	.	.	.	.	.	.
O=C(C[n+]1cccc2ccccc21)c1ccc([N+](=O)[O-])cc1	7	5	-13	27	.	.	.	.	.	.
CC(=O)Nc1nnc(SCc2cc(=O)c(OC(=O)c3ccccc3)co2)s1	8	1	-2	7	.	.	.	.	.	.
CCC(COC)Oc1cc(NCc2ccccc2)c2ncn(C(C)C)c2c1 (stereo not drawn)	97*	8	1	52*	9	.	.	67*	1	>100
C[C@@H]1O[C@@H](OC[C@@H]2O[C@H](Oc3c(-c4ccc(O)cc4)oc4cc(O)cc(O)c4c3=O)[C@@H](O)[C@H](O)[C@H]2O)[C@H](O)[C@H](O)[C@H]1O	-3	4	7	0	.	.	.	.	.	.
